Experimental data: ChEMBL document CHEMBL1156555, “Synthesis and anti-inflammatory activity of 2-aryloxy methyl oxazolines” (Bioorg Med Chem Lett, 2008)

What was measured:
[1] = tested on: Rattus norvegicus; experiment: Antiinflammatory activity in po dosed albino rat assessed as inhibition of carrageenan-induced paw edema administered 30 mins prior to challenge; format: functional
[2] = Acute toxicity in albino rat assessed as mortality after 24 hrs; format: organism-based; settings: in vivo, read-out: ALD50
Method in brief: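 Albino rats (200–230 g), groups of 10, given test compounds intraperitoneally at several dose levels. Percent mortality per group recorded 24 h after dosing. ALD50 calculated from the mortality data by a previously described method.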

[3] = tested on: Rattus norvegicus; experiment: Antiinflammatory activity in albino rat assessed as inhibition of carrageenan-induced paw edema at 80 mg/kg, po administered 30 mins prior to challenge relative to control; format: functional
Method in brief: (§1)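 Groups of five rats (200–230 g) were dosed orally. After 30 min, 0.2 ml of 1% carrageenan in 0.9% NaCl was injected subcutaneously into the hind-paw plantar aponeurosis. Paw volume was read by water plethysmometer before and at 3 h. % inhibition = (1 − vt/vc) × 100, using mean relative oedema changes against five carrageenan-only controls.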

[4] = tested on: Rattus norvegicus; experiment: Toxic ulcerogenic effect in albino rat assessed as incidence of ulcer at 100 mg/kg, po; format: toxicity, organism-based; set-up: dose 100 mg/kg, route oral; settings: in vivo
Method in brief: (§2)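 Rats (200–230 g) in groups of 10 were fasted 24 h, then given the compound orally. They were killed 5 h after dosing. Stomach and small intestine were examined under a microscope for hyperemia, epithelial shedding, petechiae, frank haemorrhage, and erosion or ulceration with or without perforation. Any of these criteria counted as ulcerogenic.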

[5] = tested on: Rattus norvegicus; experiment: Toxic ulcerogenic effect in albino rat assessed as incidence of hyperemia at 400 mg/kg, po; format: toxicity, organism-based; set-up: dose 400 mg/kg, route oral; settings: in vivo; method in brief: as §2
[6] = tested on: Rattus norvegicus; experiment: Toxic ulcerogenic effect in albino rat assessed as incidence of ulcer at 400 mg/kg, po; format: toxicity, organism-based; set-up: dose 400 mg/kg, route oral; settings: in vivo; method in brief: as §2
[7] = tested on: Rattus norvegicus; experiment: Antiinflammatory activity in albino rat assessed as inhibition of carrageenan-induced paw edema at 40 mg/kg, po administered 30 mins prior to challenge relative to control; format: functional; method in brief: as §1
[8] = tested on: Rattus norvegicus; experiment: Antiinflammatory activity in albino rat assessed as inhibition of carrageenan-induced paw edema at 20 mg/kg, po administered 30 mins prior to challenge relative to control; format: functional; method in brief: as §1
[9] = tested on: Rattus norvegicus; experiment: Toxic ulcerogenic effect in albino rat assessed as incidence of hyperemia at 200 mg/kg, po; format: toxicity, organism-based; set-up: dose 200 mg/kg, route oral; settings: in vivo; method in brief: as §2
[10] = tested on: Rattus norvegicus; experiment: Toxic ulcerogenic effect in albino rat assessed as incidence of ulcer at 200 mg/kg, po; format: toxicity, organism-based; set-up: dose 200 mg/kg, route oral; settings: in vivo; method in brief: as §2
[11] = tested on: Rattus norvegicus; experiment: Toxic ulcerogenic effect in albino rat assessed as incidence of hyperemia at 100 mg/kg, po; format: toxicity, organism-based; set-up: dose 100 mg/kg, route oral; settings: in vivo; method in brief: as §2
[12] = organism: Oryctolagus cuniculus; experiment: Inhibition of cyclooxygenase in rabbit colon microsomes assessed as reduction in conversion of arachidonic acid to PGE2 at 10 uM by liquid scintillation spectrometry relative to control
Method in brief: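 Rabbit distal colon mucosa (2–3 g) was homogenized in 0.1 M Tris pH 8.0, and the microsomal pellet was used fresh. Microsomes were incubated with the test agent for 10 min at 37 °C in Tris-HCl pH 8.0 with 2 mM reduced glutathione, L-tryptophan and hematin. Products were separated by isocratic HPLC (150 mM orthophosphoric acid pH 3.5, 30% acetonitrile; UV 214 nm), and PGE2-co-eluting radioactivity was counted by liquid scintillation.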

Row | SMILES | ED50 [1] [mg/kg] | LD50 at 24 h [2] [mg/kg] | inhibition in vivo at 80 mg/kg [3] [%] | Activity [4] [%] | Activity [5] [%] | Activity [6] [%] | inhibition in vivo at 40 mg/kg [7] [%] | inhibition in vivo at 20 mg/kg [8] [%] | Activity [9] [%] | Activity [10] [%] | Activity [11] [%] | inhibition [12] [%]
1 | Fc1ccc(OCC2=NCCO2)cc1 | 75.5 | > 1000 | 40.5 | 50 | 50 | 75 | 30.2 | 18.5 | 40 | 25 | 25 | –
2 | Cc1ccc(OCC2=NCCO2)c(C)c1 | 57.3 | > 1000 | 85.5 | 15 | 75 | 18 | 46.5 | 31.4 | 50 | 25 | 25 | –
3 | CCCCC1C(=O)N(c2ccccc2)N(c2ccccc2)C1=O [PHENYLBUTAZONE] | – | – | 57.2 | 30 | 90 | 90 | 35.5 | 31.3 | 60 | 60 | 30 | 60
4 | Clc1ccc(OCC2=NCCO2)cc1 | 51.2 | > 1000 | 94.1 | 10 | 90 | 12 | 48.2 | 30.3 | 60 | 20 | 30 | –
5 | Cc1ccccc1OCC1=NCCO1 | 78.3 | > 1000 | 55.3 | 10 | 100 | 40 | 29.5 | 3.1 | 60 | 20 | 40 | 20
6 | Brc1ccccc1OCC1=NCCO1 | 62.5 | > 1000 | 62.8 | 10 | 100 | 40 | 29.1 | 20.1 | 90 | 20 | 70 | 40
7 | O=[N+]([O-])c1ccccc1OCC1=NCCO1 | 70.1 | > 1000 | 50.5 | 20 | 90 | 45 | 35.5 | 20.5 | 55 | 25 | 30 | 30
8 | Fc1ccccc1OCC1=NCCO1 | 76.2 | > 1000 | 60.1 | 10 | 80 | 20 | 30.5 | 20.6 | 60 | 15 | 40 | 65
9 | O=[N+]([O-])c1cccc(OCC2=NCCO2)c1 | 75.5 | > 1000 | 46.5 | 45 | 55 | 80 | 29.4 | 15.5 | 35 | 30 | 20 | –
10 | Cc1cccc(OCC2=NCCO2)c1 | 76.2 | > 1000 | 64.1 | 15 | 90 | 25 | 44.6 | 16.6 | 70 | 20 | 50 | 70
11 | O=[N+]([O-])c1ccc(OCC2=NCCO2)cc1 | 60.5 | > 1000 | 77.1 | 10 | 100 | 20 | 30.4 | 29.2 | 70 | 15 | 50 | 85
12 | Brc1ccc(OCC2=NCCO2)cc1 | 65.5 | > 1000 | 60.1 | 5 | 100 | 15 | 48.5 | 35.5 | 80 | 10 | 60 | 60
13 | Cc1cc(OCC2=NCCO2)ccc1Cl | 60.2 | > 1000 | 77.1 | 20 | 100 | 40 | 45.4 | 22.2 | 70 | 30 | 50 | 87
14 | CC(=O)Oc1ccccc1C(=O)O [ASPIRIN] | – | – | 59.6 | 80 | 90 | 90 | 35.5 | 30.4 | 60 | 90 | 30 | 65
15 | Clc1ccccc1OCC1=NCCO1 | 77.5 | > 1000 | 45.5 | 40 | 60 | 80 | 22.2 | 13.7 | 40 | 30 | 20 | –
16 | COc1ccc(OCC2=NCCO2)cc1 | 77.2 | > 1000 | 64.1 | 5 | 90 | 15 | 33.2 | 16.6 | 70 | 10 | 50 | 70
